The term IC50 denotes the midpoint of a concentration-inhibition curve. A high value points to a need for much substance. Broadly, the Ki is the equilibrium dissociation constant of an inhibitor or competing ligand from its target. A lower Ki goes with tighter binding.

In assay [1] the target is T1, α-amylase from porcine pancreas (Sus scrofa, UniProt P00690).
T1 sequence (P00690 16-511): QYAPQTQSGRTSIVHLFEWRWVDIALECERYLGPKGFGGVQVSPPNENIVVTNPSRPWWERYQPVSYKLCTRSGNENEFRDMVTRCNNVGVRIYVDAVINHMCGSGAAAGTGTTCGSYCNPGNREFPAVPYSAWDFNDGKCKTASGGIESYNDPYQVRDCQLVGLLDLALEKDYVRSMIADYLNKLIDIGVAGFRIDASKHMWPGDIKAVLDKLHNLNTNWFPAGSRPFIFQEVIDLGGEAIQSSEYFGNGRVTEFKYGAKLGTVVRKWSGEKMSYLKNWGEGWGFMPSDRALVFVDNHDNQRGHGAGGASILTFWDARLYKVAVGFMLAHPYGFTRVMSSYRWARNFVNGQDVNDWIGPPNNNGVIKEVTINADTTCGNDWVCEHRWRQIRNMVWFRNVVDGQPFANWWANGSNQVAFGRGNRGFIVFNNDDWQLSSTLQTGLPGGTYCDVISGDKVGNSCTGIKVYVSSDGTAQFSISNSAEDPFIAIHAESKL
The assay is described as follows: α-amylase inhibition assay. In kind it is biochemical.

Assay [2] has as its target T1, α-amylase from porcine pancreas. The experiment in a line: α-amylase inhibition kinetics. In kind it is biochemical. The note with it: for type (mechanism) of α-amylase inhibition: Lineweaver–Burk plot, starch 0.5 to 2.5%. A digest of the protocol: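 Porcine pancreatic enzyme (1151 U mg−1 protein) diluted in 0.2 mol L−1 phosphate buffer, pH 6, preincubated with test compound (6.25–50 μM) 5 min at 25 °C. Soluble starch (0.5–2.5%) then added, 10 min at 25 °C. Reducing sugar measured with DNS (boiling water, 15 min) at 540 nm against a glucose standard curve. Inhibition type taken from Lineweaver–Burk plots, Vmax and KM by graph fitting.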

Entries after “also recorded” stand apart in the source; their conditions may differ.

The molecule `C=C1CC[C@@H]2C(C)(C)C(=O)/C(=C/c3ccc(N(C)C)cc3)C[C@@]2(C)[C@@H]1COc1ccc2ccc(=O)oc2c1` [Compound 3l, 7-(((1R,4aS,8aR)-7-((E)-4-(dimethylamino)benzylidene)-5,5,8a-trimethyl-2-methylene-6-oxodecahydronaphthalen-1-yl)methoxy)-2H-chromen-2-one] yielded an IC50 in assay [1] of 10.8 ± 0.6 µM. The “type (mechanism) of α-amylase inhibition” value in assay [2] is recorded as “mixed competitive-non-competitive inhibitors”.
Consider `C=C1CC[C@@H]2C(C)(C)C(=O)/C(=C/c3ccccc3OC)C[C@@]2(C)[C@@H]1COc1ccc2ccc(=O)oc2c1` [Compound 3i, 7-(((1R,4aS,8aR)-7-((E)-2-methoxybenzylidene)-5,5,8a-trimethyl-2-methylene-6-oxodecahydronaphthalen-1-yl)methoxy)-2H-chromen-2-one], for which, in assay [1], the IC50 stood at 14.5 ± 0.3 µM.
Regarding `C=C1CC[C@@H]2C(C)(C)C(=O)/C(=C/c3ccc(Br)cc3)C[C@@]2(C)[C@@H]1COc1ccc2ccc(=O)oc2c1` [Compound 3e, 7-(((1R,4aS,8aR)-7-((E)-4-bromobenzylidene)-5,5,8a-trimethyl-2-methylene-6-oxodecahydronaphthalen-1-yl)methoxy)-2H-chromen-2-one], half-maximal inhibition in assay [1] (IC50) required 15.4 ± 0.29 µM.
The molecule `C=C1CC[C@@H]2C(C)(C)C(=O)/C(=C/c3ccc(OC)c(OC)c3)C[C@@]2(C)[C@@H]1COc1ccc2ccc(=O)oc2c1` [Compound 3j, 7-(((1R,4aS,8aR)-7-((E)-3,4-dimethoxybenzylidene)-5,5,8a-trimethyl-2-methylene-6-oxodecahydronaphthalen-1-yl)methoxy)-2H-chromen-2-one] returned a half-maximal inhibitory concentration (IC50) in assay [1] of 13 ± 0.96 µM. In addition, in assay [2], the “type (mechanism) of α-amylase inhibition” value is “non-competitive inhibition”.
On to `C=C1CC[C@@H]2C(C)(C)C(=O)CC[C@@]2(C)[C@@H]1COc1ccc2ccc(=O)oc2c1` [Compound 2, 7-(((1R,4aS,8aR)-5,5,8a-trimethyl-2-methylene-6-oxodecahydronaphthalen-1-yl)methoxy)-2H-chromen-2-one], for which the IC50 in assay [1] worked out at 25 ± 0.99 µM.
In the case of `C=C1CC[C@@H]2C(C)(C)C(=O)/C(=C/c3cccc(OC(F)(F)C(F)F)c3)C[C@@]2(C)[C@@H]1COc1ccc2ccc(=O)oc2c1` [Compound 3k, 7-(((1R,4aS,8aR)-5,5,8a-trimethyl-2-methylene-6-oxo-7-((E)-3-(1,1,2,2-tetrafluoroethoxy)benzylidene)decahydronaphthalen-1-yl)methoxy)-2H-chromen-2-one], the midpoint of inhibition in assay [1], the IC50, lay at 7.24 ± 0.36 µM. For the same molecule, in assay [2], the Ki was found to be 1.02 µM and the “type (mechanism) of α-amylase inhibition” value is “mixed competitive-non-competitive inhibitors”.
In assay [1], `C=C1CC[C@@H]2C(C)(C)C(=O)/C(=C/c3ccc4ccccc4c3)C[C@@]2(C)[C@@H]1COc1ccc2ccc(=O)oc2c1` [Compound 3b, 7-(((1R,4aS,8aR,E)-5,5,8a-trimethyl-2-methylene-7-(naphthalen-2-ylmethylene)-6-oxodecahydronaphthalen-1-yl)methoxy)-2H-chromen-2-one] gave a half-maximal inhibitory concentration (IC50) of 14.4 ± 0.3 µM.
Regarding `C=C1CC[C@@H]2C(C)(C)C(=O)/C(=C/c3ccc(Cl)cc3)C[C@@]2(C)[C@@H]1COc1ccc2ccc(=O)oc2c1` [Compound 3d, 7-(((1R,4aS,8aR)-7-((E)-4-chlorobenzylidene)-5,5,8a-trimethyl-2-methylene-6-oxodecahydronaphthalen-1-yl)methoxy)-2H-chromen-2-one], the half-maximal inhibitory concentration (IC50) in assay [1] worked out at 17.2 ± 0.5 µM.
Turning to `C=C1CC[C@@H]2C(C)(C)C(=O)/C(=C/c3ccc(F)cc3)C[C@@]2(C)[C@@H]1COc1ccc2ccc(=O)oc2c1` [Compound 3c, 7-(((1R,4aS,8aR)-7-((E)-4-fluorobenzylidene)-5,5,8a-trimethyl-2-methylene-6-oxodecahydronaphthalen-1-yl)methoxy)-2H-chromen-2-one], half-maximal inhibition in assay [1] (IC50) was put at 13.2 ± 0.73 µM. This IC50 and that of the molecule before are within 1.5-fold of each other.
`C=C1CC[C@@H]2C(C)(C)C(=O)/C(=C/c3ccccc3)C[C@@]2(C)[C@@H]1COc1ccc2ccc(=O)oc2c1` [Compound 3a, 7-(((1R,4aS,8aR)-7-((E)-benzylidene)-5,5,8a-trimethyl-2-methylene-6-oxodecahydronaphthalen-1-yl)methoxy)-2H-chromen-2-one] registered an IC50 in assay [1] of 29 ± 0.65 µM.
Still for that read-out and setting: the result for `C=C1CC[C@@H]2C(C)(C)C(=O)/C(=C/c3ccc(C)cc3)C[C@@]2(C)[C@@H]1COc1ccc2ccc(=O)oc2c1` [Compound 3f, 7-(((1R,4aS,8aR)-5,5,8a-trimethyl-7-((E)-4-methylbenzylidene)-2-methylene-6-oxodecahydronaphthalen-1-yl)methoxy)-2H-chromen-2-one] reads 22.3 ± 0.9 µM.
The molecule `C=C1CC[C@@H]2C(C)(C)C(=O)/C(=C/c3ccc(C(C)(C)C)cc3)C[C@@]2(C)[C@@H]1COc1ccc2ccc(=O)oc2c1` [Compound 3g, 7-(((1R,4aS,8aR)-7-((E)-4-(tert-butyl)benzylidene)-5,5,8a-trimethyl-2-methylene-6-oxodecahydronaphthalen-1-yl)methoxy)-2H-chromen-2-one] gave a concentration for half-maximal inhibition (IC50) in assay [1] of 22.7 ± 0.86 µM.
Consider `C=C1CC[C@@H]2C(C)(C)C(=O)/C(=C/c3ccc(OC)cc3)C[C@@]2(C)[C@@H]1COc1ccc2ccc(=O)oc2c1` [Compound 3h, 7-(((1R,4aS,8aR)-7-((E)-4-methoxybenzylidene)-5,5,8a-trimethyl-2-methylene-6-oxodecahydronaphthalen-1-yl)methoxy)-2H-chromen-2-one], for which it took 13.5 ± 0.54 µM to reach half-maximal inhibition in assay [1] (IC50).
`C=C1CC[C@@H]2C(C)(C)C(=O)/C(=C/c3ccc(N4CCCC4)cc3)C[C@@]2(C)[C@@H]1COc1ccc2ccc(=O)oc2c1` [Compound 3m, 7-(((1R,4aS,8aR)-5,5,8a-trimethyl-2-methylene-6-oxo-7-((E)-4-(pyrrolidin-1-yl)benzylidene)decahydronaphthalen-1-yl)methoxy)-2H-chromen-2-one] showed an IC50 in assay [1] of 8.83 ± 0.22 µM. For the same molecule, the “type (mechanism) of α-amylase inhibition” value in assay [2] is on record as “mixed non-competitive-uncompetitive inhibitor; also recorded: mixed non-competitive-uncompetitive inhibition”.

Source of the values: paper PMC10840089 (RSC Advances, 2024).
